Converted amounts (≈) assume the structure as drawn. “And” between values parts separate entries of the source, which are not always exact repeats. Identical values can stand only once.
Columns and labels:
Bacillus subtilis = assay: In vitro inhibition of growth of Bacillus subtilis (ATCC 6633); type: functional
Summary of the method: (§1)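 Agar dilution using serial 2-fold dilutions in Mueller-Hinton agar, with plate concentrations 0.006 to 100 μg/mL. Inoculum approx. 10^6 cfu/mL. Plates incubated at 37 °C for 18 h. MIC taken as the lowest concentration preventing visible bacterial growth.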

Escherichia coli [1] = assay: In vitro Inhibition of growth of Escherichia coli(KC-14); type: functional; summary of the method: as §1
Klebsiella pneumoniae = assay: In vitro inhibition of growth of Klebsiella pneumoniae (PC-1602); type: functional; summary of the method: as §1
Mus musculus [2] = assay: (§2) Inhibition of growth of Escherichia coli (KC-14) upon oral administration in mice; type: functional
Summary of the method: (§3)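 Groups of 10 male ddY mice (20 ± 2 g) were inoculated intraperitoneally with 0.5 mL of E. coli KC-14 at 10 or 100 times the 50% lethal dose. Compounds, suspended in 0.5% sodium (carboxymethyl)cellulose, were given orally 1 h postinfection. Survival was scored after 1 week. ED50 is reported with 95% confidence limits.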

Pseudomonas aeruginosa = assay: In vitro inhibition of growth of Pseudomonas aeruginosa(E-2); type: functional; summary of the method: as §1
Proteus vulgaris = assay: In vitro inhibition of growth of Proteus vulgaris(OX-19); type: functional; summary of the method: as §1
Serratia marcescens = assay: In vitro inhibition of growth of Serratia marcescens (IAM1184); type: functional; summary of the method: as §1
Staphylococcus aureus = assay: Inhibition of growth of Staphylococcus aureus (FDA207PJC-1) after incubation at 37 degree Centigrade; type: functional; summary of the method: as §1
Mus musculus [3] = assay: Serum levels in Mice 0.5 hr after Oral administration of 50 mg/kg; nd= Not detected; type: functional, organism-based; design: dose 50 mg/kg
Summary of the method: (§4)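 Mice dosed orally at 50 mg/kg, suspended in 0.5% sodium (carboxymethyl)cellulose; prodrugs given at a dose equivalent to 50 mg/kg of parent acid. Mice killed by bleeding at 0.5, 1.0, 2.0 and 4.0 h, and serum obtained by centrifugation. Serum analysed by HPLC, eluting with 5% AcOH/MeOH (70/30). Values given with standard deviation.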

Mus musculus [4] = assay: Serum levels in Mice 1 hr after Oral administration of 50 mg/kg; nd= Not detected; type: functional, organism-based; design: dose 50 mg/kg; summary of the method: as §4
Mus musculus [5] = assay: Serum levels in Mice 2 hr after Oral administration of 50 mg/kg; nd= Not detected; type: functional, organism-based; design: dose 50 mg/kg; summary of the method: as §4
Mus musculus [6] = assay: Serum levels in Mice 4 hr after Oral administration of 50 mg/kg; nd= Not detected; type: functional, organism-based; design: dose 50 mg/kg; summary of the method: as §4
Mus musculus [7] = assay: (§5) Inhibition of growth of Escherichia coli (KC-14) upon oral administration in mice(95%CL); type: functional
Summary of the method: (§6)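 Male ddY mice (20 ± 2 g, groups of 10) infected intraperitoneally with 0.5 mL of E. coli KC-14 dilution at 10 or 100 times the 50% lethal dose. Compounds suspended in 0.5% sodium (carboxymethyl)cellulose and given orally 1 h postinfection. Survival scored after 1 week. ED50 derived with 95% confidence limits.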

Escherichia coli [8] = assay: as §2; type: functional; summary of the method: as §3
[9] = Area under the curve in concentration/ time; type: ADME
Summary of the method: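 Mice dosed orally at 50 mg/kg (formyl prodrug at a dose equivalent to 50 mg/kg of parent acid), suspended in 0.5% sodium (carboxymethyl)cellulose. Mice killed by bleeding at 0.5, 1.0, 2.0 and 4.0 h. Blood centrifuged and serum drug levels measured by HPLC. AUC from the serum concentration–time curve, in μg/mL per hour.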

Escherichia coli [10] = assay: as §5; type: functional; summary of the method: as §6
[11] = Klebsiella pneumoniae, read-out: MIC
[12] = Proteus vulgaris, read-out: MIC
[13] = Staphylococcus aureus, read-out: MIC

MIC (Klebsiella pneumoniae) [µg/mL]	MIC (Staphylococcus aureus) [µg/mL]	Structure (SMILES)	MIC (Bacillus subtilis) [µg/mL]	MIC (Escherichia coli [1]) [µg/mL]	MIC (Klebsiella pneumoniae; [11]) [µg/mL]	ED50 (Mus musculus [2]) [mg/kg]	MIC (Pseudomonas aeruginosa) [µg/mL]	MIC (Proteus vulgaris; [12]) [µg/mL]	MIC (Serratia marcescens) [µg/mL]	MIC (Staphylococcus aureus; [13]) [µg/mL]	Serum level (Mus musculus [3])	Serum level (Mus musculus [4])	Serum level (Mus musculus [5])	Serum level (Mus musculus [6])	ED50 (Mus musculus [7]) [mg/kg]	MIC (Proteus vulgaris) [µg/mL]	ED50 (Escherichia coli [8]) [mg/kg]	ED50 (Escherichia coli [8]; Escherichia coli, po) [mg/kg]	AUC [9]	ED50 (Escherichia coli [10]) [mg/kg]
–	–	O=Cc1cn(C2CC2)c2cc(N3CCNCC3)c(F)cc2c1=O	6.25 (≈ 19.8 µM)	3.13 (≈ 9.93 µM)	12.5 (≈ 39.6 µM)	0.49	50 (≈ 159 µM)	3.13 (≈ 9.93 µM)	12.5 (≈ 39.6 µM)	25 (≈ 79.3 µM)	–	–	–	–	–	–	–	–	–	–
–	–	CCn1cc(C=O)c(=O)c2cc(F)c(N3CCNCC3)cc21	12.5 (≈ 41.2 µM)	12.5 (≈ 41.2 µM)	3.12 (≈ 10.3 µM)	2.53	< 100	6.25 (≈ 20.6 µM)	< 100	< 100	Not detected	Not detected	Not detected	Not detected	–	–	–	–	–	–
–	–	CCn1cc(C=O)c(=O)c2cc(F)c(N3CCN(C)CC3)cc21	3.13 (≈ 9.86 µM)	6.25 (≈ 19.7 µM)	1.56 (≈ 4.92 µM)	–	< 25	–	12.5 (≈ 39.4 µM)	12.5 (≈ 39.4 µM)	–	–	–	–	0.84	1.56 (≈ 4.92 µM)	–	–	–	–
0.05 (≈ 0.15 µM)	0.39 (≈ 1.17 µM)	CCn1cc(C(=O)O)c(=O)c2cc(F)c(N3CCN(C)CC3)cc21 [PEFLOXACIN]	–	–	0.05 (≈ 0.15 µM)	–	–	0.05 (≈ 0.15 µM)	–	0.39 (≈ 1.17 µM)	–	–	–	–	–	0.05 (≈ 0.15 µM)	1.67	1.67	–	–
–	–	CCn1cc(C(=O)O)c(=O)c2cc(F)c(N3CCNCC3)cc21 [NORFLOXACIN]	0.2 (≈ 0.626 µM)	0.1 (≈ 0.313 µM)	0.05 (≈ 0.157 µM)	–	0.78 (≈ 2.44 µM)	0.05 (≈ 0.157 µM)	0.2 (≈ 0.626 µM)	0.2 (≈ 0.626 µM)	–	–	–	–	–	–	–	–	0.98 µg/mL/h and 1.77 µg/mL/h	7.68

Source: ChEMBL document CHEMBL1123953, “Studies on prodrugs. 7. Synthesis and antimicrobial activity of 3-formylquinolone derivatives” (J Med Chem, 1988)
